This passage reports CC50, EC50 and IC50 results from ChEMBL document CHEMBL1126119, “3',3'-Difluoro-3'-deoxythymidine: comparison of anti-HIV activity to 3'-fluoro-3'-deoxythymidine” (J Med Chem, 1992).

Where only a bound is given, the exact number is not on record here.

Assay [1] concerns MT4. The experiment in a line: Concentration required to reduce the number of viable cells in the untreated MT-4 cell culture. Conditions: Homo sapiens, read-out: CD50 (the source's name). Type of assay: functional. In short, it runs like this:
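Uninfected, untreated MT4 cell cultures were used. CD50 is the cytotoxic dose that reduces the number of viable cells by 50%.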

The test system of assay [2] is MT4. The experiment in a line: Concentration required to affect a 50% reduction in the cytopathic effect of HIV for MT-4 cells. It is filed as functional. Conditions: Homo sapiens, read-out: ED50 (the source's name). In short, it runs like this: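 HIV-infected MT4 cell cultures were used. ED50 is the dose that gives a 50% reduction in the HIV-induced cytopathic effect.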
In general terms: Protection from cytopathic effect is a common read-out in antiviral testing.

The target of assay [3] is Human immunodeficiency virus type 1 reverse transcriptase (Human immunodeficiency virus 1, UniProt Q72547). The experiment in a line: Concentration required to inhibit HIV reverse transcriptase.

Turning to `Cc1cn([C@H]2C[C@H](N=[N+]=[N-])[C@@H](CO)O2)c(=O)[nH]c1=O` [ZIDOVUDINE], the CC50 in the assay on MT4 [1] came to 20 µM. Further, in the assay with MT4 [2], the EC50 was 0.004 µM. The IC50 in assay [3] was 0.04 µM.
Take `Cc1cn([C@H]2C[C@H](F)[C@@H](CO)O2)c(=O)[nH]c1=O` [ALOVUDINE]: the CC50 with MT4 [1] was 0.197 µM. Further, the EC50 in the assay with MT4 [2] came to 0.001 µM. The same compound returned a half-maximal inhibitory concentration (IC50) in assay [3] of less than 0.05 µM.
For `Cc1cn([C@H]2CC(F)(F)[C@@H](CO)O2)c(=O)[nH]c1=O`, in the assay with MT4 [1], the CC50 was determined as 48.4 µM. Further, the EC50 in the assay with MT4 [2] is 38.6 µM. The compound also registered an IC50 in assay [3] of 8.8 µM.
`Cc1cn([C@H]2CC[C@@H](CO)O2)c(=O)[nH]c1=O`: the CC50 in the assay on MT4 [1] was greater than 625 µM. Further, in the assay with MT4 [2], the EC50 turned out to be 6 µM. In assay [3], this compound returned an IC50 of less than 0.05 µM.

Usually IC50 stands for the midpoint of a concentration-inhibition curve. A lower IC50 goes with higher potency.
